Calls of active or inactive are those of the source. The calls are words filed in the database; no cut-off is given here.
Legend:
[1] = Antiproliferative activity in mouse BAF3 cells after 72 hrs by CCK8 assay; assay type: cell-based
Procedure, shortened: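 IL-3-independent BaF3 cells carrying tel-c-KIT constructs, grown in RPMI 1640 with 10% FBS. Cells at 1.5-5 × 10^4 cells/mL mixed directly with serial compound dilutions, 72 h at 37 °C, 5% CO2. CCK-8 read-out at 450 nm, normalized to DMSO; GI50 by curve fitting.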

[2] = biological target: Mast/stem cell growth factor receptor Kit (Homo sapiens, UniProt P10721); assay: Inhibition of wild type TEL fused c-KIT (unknown origin) transfected in mouse BAF3 cells assessed as growth inhibition after 72 hrs by CCK8 assay; assay type: cell-based; details: baf3, 72 h
Procedure, shortened: (§1)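 IL-3 independent BaF3 cells stably expressing tel-c-KIT wt or tel-c-KIT T670I, grown in RPMI 1640 with 10% FBS, 2% L-glutamine, 37 °C, 5% CO2. Suspension cells at 1.5 to 5 × 10^4 cells/mL mixed with serial compound dilutions and incubated 72 h. Viability read by CCK-8 absorbance at 450 nm, normalized to DMSO; GI50 from curve fit. Selectivity is wt GI50 over T670I GI50.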

[3] = system: Mast/stem cell growth factor receptor Kit (Homo sapiens), P10721 [T670I]; assay: Inhibition of TEL fused c-KIT T670I mutant (unknown origin) transfected in mouse BAF3 cells assessed as growth inhibition after 72 hrs by CCK8 assay; assay type: cell-based
Procedure, shortened: (§2)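 Tel-c-KIT-transformed BaF3 lines (IL-3 independent) kept in RPMI 1640 with 10% FBS, 2% L-glutamine and pen/strep. Cells at 1.5 to 5 × 10^4 cells/mL mixed with graded compound and incubated 72 h at 37 °C, 5% CO2. Viability by CCK-8 absorbance at 450 nm, normalized to DMSO. GI50 from dose–response fit.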

[4] = Selectivity ratio, ratio of inhibition of wild type TEL fused c-KIT (unknown origin) transfected in mouse BAF3 cells assessed as growth inhibition to inhibition of TEL fused c-KIT T670I mutant (unknown origin) transfected in mouse BAF3 cells assessed as growth inhibition; design: species or system Homo sapiens; procedure, shortened: as §1
[5] = system: Mast/stem cell growth factor receptor Kit (Homo sapiens), P10721 [V559A]; assay: Inhibition of TEL fused c-KIT V559A mutant (unknown origin) transfected in mouse BAF3 cells assessed as growth inhibition after 72 hrs by CCK8 assay; assay type: cell-based; procedure, shortened: as §2
[6] = system: Mast/stem cell growth factor receptor Kit (Homo sapiens), P10721 [V559G]; assay: Inhibition of TEL fused c-KIT V559G mutant (unknown origin) transfected in mouse BAF3 cells assessed as growth inhibition after 72 hrs by CCK8 assay; assay type: cell-based; procedure, shortened: as §2
[7] = system: Mast/stem cell growth factor receptor Kit (Homo sapiens), P10721 [L576P]; assay: Inhibition of TEL fused c-KIT L576P mutant (unknown origin) transfected in mouse BAF3 cells assessed as growth inhibition after 72 hrs by CCK8 assay; assay type: cell-based; procedure, shortened: as §2
[8] = system: Mast/stem cell growth factor receptor Kit (Homo sapiens), P10721 [V654A]; assay: Inhibition of TEL fused c-KIT V654A mutant (unknown origin) transfected in mouse BAF3 cells assessed as growth inhibition after 72 hrs by CCK8 assay; assay type: cell-based; procedure, shortened: as §2
[9] = system: Mast/stem cell growth factor receptor Kit (Homo sapiens), P10721 [D820E]; assay: Inhibition of TEL fused c-KIT D820E mutant (unknown origin) transfected in mouse BAF3 cells assessed as growth inhibition after 72 hrs by CCK8 assay; assay type: cell-based; procedure, shortened: as §2
GISTT1 [10] = assay: Antiproliferative activity against human GISTT1 cells harboring c-KIT 560 to 578 deletion mutant incubated for 72 hrs by CCK8 assay; assay type: functional; details: GISTT1, 72 h
Procedure, shortened: (§3)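 Adherent GIST cells seeded at 1.5-5 × 10^4 cells/mL and left overnight at 37 °C, 5% CO2. Medium then replaced with medium holding serial compound dilutions; 72 h incubation. Viability by CCK-8, absorbance at 450 nm, normalized to DMSO control; GI50 from dose-response fit.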

GIST882 = assay: Antiproliferative activity against human GIST882 cells harboring c-KIT K642E mutant incubated for 72 hrs by CCK8 assay; assay type: functional; details: GIST882, 72 h; procedure, shortened: as §3
GISTT1 [11] = assay: Antiproliferative activity against human GISTT1 cells harboring c-KIT 560 to 578 deletion/T670I double mutant incubated for 72 hrs by CCK8 assay; assay type: functional; details: GISTT1, 72 h; procedure, shortened: as §3
[12] = Antiproliferative activity against human GIST5R cells harboring c-KIT 560 to 578 deletion/T670I double mutant incubated for 72 hrs by CCK8 assay; assay type: functional; procedure, shortened: as §3
[13] = Antiproliferative activity against human GIST48B cells incubated for 72 hrs by CCK8 assay; assay type: functional; procedure, shortened: as §3
[14] = Antitumor activity against human GIST5R cells xenografted in nude mouse assessed as tumor weight at 100 mg/kg, po administered […] via gavage for 28 days (reference value: 0.59g); assay type: functional
Procedure, shortened: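 Female nu/nu mice (5 weeks old) given subcutaneous right-flank GIST-5R cells in Matrigel. Dosing began at tumors of 200-400 mm3; randomized, 4 mice per group. Daily oral dosing (QD) at 25, 50 or 100 mg/kg in 0.5% methylcellulose/0.4% Tween80, or vehicle alone, for 28 days. Body weight and tumor volume, (W²×L)/2, measured daily; mean±SEM.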

[15] = system: Mast/stem cell growth factor receptor Kit (Homo sapiens), P10721 [UNDEFINED MUTATION]; details: GISTT1, 1 uM
[16] = system: Mast/stem cell growth factor receptor Kit (Homo sapiens), P10721 [UNDEFINED MUTATION]; details: GISTT1, 1 uM; remark: listed apart in the source
[17] = system: Mast/stem cell growth factor receptor Kit (Homo sapiens), P10721 [UNDEFINED MUTATION]; details: 1 uM
[18] = system: Mast/stem cell growth factor receptor Kit (Homo sapiens), P10721 [V559D]; assay: Inhibition of TEL fused c-KIT V559D mutant (unknown origin) transfected in mouse BAF3 cells assessed as growth inhibition after 72 hrs by CCK8 assay; assay type: cell-based; procedure, shortened: as §2
[19] = system: Mast/stem cell growth factor receptor Kit (Homo sapiens), P10721 [V559D,V654A]; assay: Inhibition of TEL fused c-KIT V654A/V559D double mutant (unknown origin) transfected in mouse BAF3 cells assessed as growth inhibition after 72 hrs by CCK8 assay; assay type: cell-based; procedure, shortened: as §2
[20] = system: Mast/stem cell growth factor receptor Kit (Homo sapiens), P10721 [V559D,T670I]; assay: Inhibition of TEL fused c-KIT T670I/V559D double mutant (unknown origin) transfected in mouse BAF3 cells assessed as growth inhibition after 72 hrs by CCK8 assay; assay type: cell-based; procedure, shortened: as §2
[21] = system: Mast/stem cell growth factor receptor Kit (Homo sapiens), P10721 [D816V]; assay: Inhibition of TEL fused c-KIT D816V mutant (unknown origin) transfected in mouse BAF3 cells assessed as growth inhibition after 72 hrs by CCK8 assay; assay type: cell-based; procedure, shortened: as §2
[22] = system: Mast/stem cell growth factor receptor Kit (Homo sapiens), P10721 [D816H]; assay: Inhibition of TEL fused c-KIT D816H mutant (unknown origin) transfected in mouse BAF3 cells assessed as growth inhibition after 72 hrs by CCK8 assay; assay type: cell-based; procedure, shortened: as §2
[23] = system: Mast/stem cell growth factor receptor Kit (Homo sapiens), P10721 [N822K]; assay: Inhibition of TEL fused c-KIT N822K mutant (unknown origin) transfected in mouse BAF3 cells assessed as growth inhibition after 72 hrs by CCK8 assay; assay type: cell-based; procedure, shortened: as §2
[24] = system: Mast/stem cell growth factor receptor Kit (Homo sapiens), P10721 [A829P]; assay: Inhibition of TEL fused c-KIT A829P mutant (unknown origin) transfected in mouse BAF3 cells assessed as growth inhibition after 72 hrs by CCK8 assay; assay type: cell-based; procedure, shortened: as §2
Sequence of Mast/stem cell growth factor receptor Kit (Homo sapiens), P10721 [A829P] (P10721 whole entry A829P, the tested form may be a part): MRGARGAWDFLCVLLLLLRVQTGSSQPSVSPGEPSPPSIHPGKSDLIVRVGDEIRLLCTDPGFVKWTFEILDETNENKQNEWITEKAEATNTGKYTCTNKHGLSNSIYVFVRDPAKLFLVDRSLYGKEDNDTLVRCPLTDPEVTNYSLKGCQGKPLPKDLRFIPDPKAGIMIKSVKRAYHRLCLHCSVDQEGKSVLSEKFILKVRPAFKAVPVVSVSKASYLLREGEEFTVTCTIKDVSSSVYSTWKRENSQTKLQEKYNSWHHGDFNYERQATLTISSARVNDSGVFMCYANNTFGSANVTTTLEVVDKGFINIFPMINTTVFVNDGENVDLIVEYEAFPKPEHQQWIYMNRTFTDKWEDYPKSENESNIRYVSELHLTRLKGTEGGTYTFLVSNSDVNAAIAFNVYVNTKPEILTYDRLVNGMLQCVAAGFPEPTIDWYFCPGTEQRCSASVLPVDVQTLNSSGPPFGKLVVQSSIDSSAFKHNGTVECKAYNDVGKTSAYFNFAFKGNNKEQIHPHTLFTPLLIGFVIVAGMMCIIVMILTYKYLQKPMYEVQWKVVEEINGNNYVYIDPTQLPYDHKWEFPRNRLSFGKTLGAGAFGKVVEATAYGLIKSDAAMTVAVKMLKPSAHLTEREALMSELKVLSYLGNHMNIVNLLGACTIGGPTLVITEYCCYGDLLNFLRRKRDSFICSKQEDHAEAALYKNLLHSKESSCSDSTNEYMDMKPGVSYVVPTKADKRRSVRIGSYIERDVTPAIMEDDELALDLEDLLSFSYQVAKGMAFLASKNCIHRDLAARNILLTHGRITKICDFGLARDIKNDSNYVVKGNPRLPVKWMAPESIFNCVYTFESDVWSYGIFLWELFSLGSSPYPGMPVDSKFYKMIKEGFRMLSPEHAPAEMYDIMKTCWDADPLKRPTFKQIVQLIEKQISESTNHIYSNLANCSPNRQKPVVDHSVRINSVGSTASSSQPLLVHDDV

Sequence of Mast/stem cell growth factor receptor Kit (Homo sapiens), P10721 [UNDEFINED MUTATION] (P10721 whole entry, looked up, stated change not applied, the tested form may be a part): as the sequence (P10721 whole entry A829P, the tested form may be a part) above, with P829A counted along it
Sequence of Mast/stem cell growth factor receptor Kit (P10721 whole entry, the tested form may be a part): as the sequence (P10721 whole entry A829P, the tested form may be a part) above, with P829A counted along it
Sequence of Mast/stem cell growth factor receptor Kit (Homo sapiens), P10721 [T670I] (P10721 whole entry T670I, the tested form may be a part): as the sequence (P10721 whole entry A829P, the tested form may be a part) above, with T670I, P829A counted along it
Sequence of Mast/stem cell growth factor receptor Kit (Homo sapiens), P10721 [L576P] (P10721 whole entry L576P, the tested form may be a part): as the sequence (P10721 whole entry A829P, the tested form may be a part) above, with L576P, P829A counted along it
Sequence of Mast/stem cell growth factor receptor Kit (Homo sapiens), P10721 [V559G] (P10721 whole entry V559G, the tested form may be a part): as the sequence (P10721 whole entry A829P, the tested form may be a part) above, with V559G, P829A counted along it
Sequence of Mast/stem cell growth factor receptor Kit (Homo sapiens), P10721 [V559A] (P10721 whole entry V559A, the tested form may be a part): as the sequence (P10721 whole entry A829P, the tested form may be a part) above, with V559A, P829A counted along it
Sequence of Mast/stem cell growth factor receptor Kit (Homo sapiens), P10721 [D820E] (P10721 whole entry D820E, the tested form may be a part): as the sequence (P10721 whole entry A829P, the tested form may be a part) above, with D820E, P829A counted along it
Sequence of Mast/stem cell growth factor receptor Kit (Homo sapiens), P10721 [V654A] (P10721 whole entry V654A, the tested form may be a part): as the sequence (P10721 whole entry A829P, the tested form may be a part) above, with V654A, P829A counted along it
Sequence of Mast/stem cell growth factor receptor Kit (Homo sapiens), P10721 [D816H] (P10721 whole entry D816H, the tested form may be a part): as the sequence (P10721 whole entry A829P, the tested form may be a part) above, with D816H, P829A counted along it
Sequence of Mast/stem cell growth factor receptor Kit (Homo sapiens), P10721 [V559D] (P10721 whole entry V559D, the tested form may be a part): as the sequence (P10721 whole entry A829P, the tested form may be a part) above, with V559D, P829A counted along it
Sequence of Mast/stem cell growth factor receptor Kit (Homo sapiens), P10721 [V559D,V654A] (P10721 whole entry V559D/V654A, the tested form may be a part): as the sequence (P10721 whole entry A829P, the tested form may be a part) above, with V559D, V654A, P829A counted along it
Sequence of Mast/stem cell growth factor receptor Kit (Homo sapiens), P10721 [D816V] (P10721 whole entry D816V, the tested form may be a part): as the sequence (P10721 whole entry A829P, the tested form may be a part) above, with D816V, P829A counted along it
Sequence of Mast/stem cell growth factor receptor Kit (Homo sapiens), P10721 [N822K] (P10721 whole entry N822K, the tested form may be a part): as the sequence (P10721 whole entry A829P, the tested form may be a part) above, with N822K, P829A counted along it
Sequence of Mast/stem cell growth factor receptor Kit (Homo sapiens), P10721 [V559D,T670I] (P10721 whole entry V559D/T670I, the tested form may be a part): as the sequence (P10721 whole entry A829P, the tested form may be a part) above, with V559D, T670I, P829A counted along it

| Structure (SMILES) | GI50 at 72 h [1] | GI50 [2] | GI50 [3] | RatioGI50 [4] | further results |
| --- | --- | --- | --- | --- | --- |
| O=C(CC(=O)Nc1ccc2c(-c3cccnc3)n[nH]c2c1)Nc1ccc(Cl)c(C(F)(F)F)c1 | > 10000 nM | 320 nM | 45 nM | 7 - 15 |  |
| Cc1ccc(NC(=O)c2ccc(CN3CCN(C)CC3)cc2)cc1Nc1nccc(-c2cccnc2)n1 [IMATINIB] |  | 364 nM |  |  | GI50 [5]: 5 nM; GI50 [6]: 1 nM; GI50 [7]: 115 nM; GI50 [8]: 2300 nM; GI50 [9]: 267 nM; GI50 (GISTT1 [10]): 26 nM; GI50 (GIST882): 58 nM; GI50 (GISTT1 [11]): > 10000 nM; GI50 [12]: > 10000 nM; GI50 [13]: > 10000 nM; Activity [14]: 0.41 g; inhibition [15]: inactive; inhibition [16]: inactive; inhibition [17]: inactive |
| CNC(=O)c1ccccc1Sc1ccc2c(/C=C/c3ccccn3)n[nH]c2c1 [AXITINIB] |  | 105 nM | 108 nM |  | GI50 [18]: 12 nM; GI50 [5]: 5 nM; GI50 [6]: 2 nM; GI50 [7]: 7 nM; GI50 [19]: 13 nM; GI50 [8]: 14 nM; GI50 [20]: 129 nM; GI50 [21]: 2020 nM; GI50 [22]: 1820 nM; GI50 [9]: 156 nM; GI50 [23]: 1720 nM; GI50 [24]: 406 nM |
| O=C(CC(=O)Nc1ccc2c(/C=C/c3ccccn3)n[nH]c2c1)Nc1ccccc1 | 6720 nM | 2220 nM | 117 nM | 19 |  |
| Cn1cc(-c2n[nH]c3cc(NC(=O)CC(=O)Nc4ccc(Cl)c(C(F)(F)F)c4)ccc23)cn1 | > 10000 nM | 350 nM | 23 nM | 7 - 15 |  |
| CNC(=O)c1ccc(-c2n[nH]c3cc(NC(=O)CC(=O)Nc4ccc(Cl)c(C(F)(F)F)c4)ccc23)cc1 | > 10000 nM | 338 nM | 57 nM | 6 |  |
| O=C(CC(=O)Nc1ccc2c(/C=C/c3ccccn3)n[nH]c2c1)Nc1ccc(Cl)c(C(F)(F)F)c1 | 7400 nM | 25 nM | 2 nM | 12 |  |
| O=C(CC(=O)Nc1ccccc1F)Nc1ccc2c(/C=C/c3ccccn3)n[nH]c2c1 | 5090 nM | 2160 nM | 312 nM |  |  |
| O=C(CC(=O)Nc1ccc2cn[nH]c2c1)Nc1ccc(Cl)c(C(F)(F)F)c1 | > 10000 nM | > 10000 nM | 2670 nM |  |  |
| CNC(=O)c1cncc(-c2n[nH]c3cc(NC(=O)CC(=O)Nc4ccc(Cl)c(C(F)(F)F)c4)ccc23)c1 | > 10000 nM | > 10000 nM | 4840 nM |  |  |
| O=C(CC(=O)Nc1cc(F)ccc1F)Nc1ccc2c(/C=C/c3ccccn3)n[nH]c2c1 | 5080 nM | 3460 nM | 847 nM |  |  |
| CN(C)c1cccc(NC(=O)CC(=O)Nc2ccc3c(/C=C/c4ccccn4)n[nH]c3c2)c1 | > 10000 nM | 3870 nM | 594 nM |  |  |

Reference: ChEMBL document CHEMBL4304743, “Discovery of ( E)- N1-(3-Fluorophenyl)- N3-(3-(2-(pyridin-2-yl)vinyl)-1 H-indazol-6-yl)malonamide (CHMFL-KIT-033) as a Novel c-KIT T670I Mutant Selective Kinase Inhibitor for Gastrointestinal Stromal Tumors (GISTs)” (J Med Chem, 2019)
